Reference: ChEMBL document CHEMBL4513216, “Probing the Open Global Health Chemical Diversity Library for Multistage-Active Starting Points for Next-Generation Antimalarials” (ACS Infect Dis, 2020)

Assay: Toxicity liver stage against HepG2, at 10uM
Type: cell-based
Set-up: test concentration 10 uM, cell line HepG2-A16-CD81EGFP
Conditions: human, HepG2-A16-CD81EGFP cells; read-out: INHIBITION
In short: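 Uninfected HepG2-A16-CD81EGFP cells, 3 × 10^3 per well, 1536-well, plated on prespotted compound at 10 μM final, parasite-free screening media added to match infected plates; puromycin 10 μM positive, DMSO 0.5% negative; run in parallel with 48 h PbLuc assay at 37 °C, 5% CO2; viability by CellTiter-Glo luminescence, normalized to controls.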

Structure (SMILES) | cytotoxicity at 10 µM [%]
O=C(C1CC1)N1C[C@@H](F)[C@@H](OCc2nc3ccccc3[nH]2)C1 | -0.0342
c1ccc(-c2cc(CC3(NCc4ncc[nH]4)COC3)no2)cc1 | 2.05
CC(=O)N1CCC(NC[C@H]2Cn3c(-c4ccccc4)cnc3CO2)CC1 | -5.04
Cc1ccc(CN2CC(O)CN(C(=O)C3CC3)CC2=O)cc1 (configuration not stated) | -2.12
O=c1c(S(=O)(=O)N2CCCC2)cccn1Cc1c(F)cccc1Cl | 0.814
CC(C)N(C)Cc1n[nH]c2c1CCN(C(=O)c1cc[nH]n1)C2 | -134
Cc1nn(C)c2nc3c(c(C(=O)/N=c4\[nH]nc(C(C)C)s4)c12)CCC3 | -2.25
CC(C)c1ccc(-n2nnc(C(=O)O)c2-c2ccccn2)cc1 | 9.18
Cn1c(=O)[nH]c(=O)c2c1nc1n2CC(c2ccc(Cl)cc2)O1 (configuration not stated) | -176
CC(=O)N1N=C(c2ccccc2)OC1C(=O)NCCC1=CCCCC1 (configuration not stated) | 9.74
Cc1ccc(F)c(-n2nnc(C(=O)O)c2-c2ccncc2)c1 | -4.89
Cc1nn(C)c2c(=O)n(Cc3ccc(C#N)cc3)nnc12 | 3.12
CCOc1ccc(NC(C)=O)cc1S(=O)(=O)Nc1ccon1 | -10.8
CCn1cc(CN(C)S(=O)(=O)c2cnn(C)c2)cn1 | 8.16
COCCNc1cc(C(=O)N2CCOCC2)nc(C)n1 | 0.598
Cc1nc(NCC2CCOCC2)cc(C2CCN2S(C)(=O)=O)n1 (configuration not stated) | 2.58
O=C(O)c1ccccc1CN1CCCC(Cc2ccn[nH]2)C1 (configuration not stated) | 2.79
Cc1noc(C)c1-c1cccc(C2CCN(CC(=O)N(C)C)CC2)n1 | 6.33
CCOCCCNc1ncc(-c2cccc(F)c2)c(-c2nccn2C)n1 | 12.5
Cc1nc(C)n(CC(=O)N2CCCC(c3nc(C)n4c(C)csc34)C2)n1 (configuration not stated) | 2.08
NCCCC(=O)NCC1(O)CCN(c2ccnc3cccnc23)C1 (configuration not stated) | 1.58
NC1(CN2CCOCC2)CCCCC1 | 1.72
N#Cc1cn(C2CC2)c(=O)n(Cc2ncc(-c3cccs3)o2)c1=O | 14.8

Structure (SMILES) | cytotoxicity at 10 µM [%]
COC(=O)COc1c(F)cc(Br)cc1C(C)=O | 2.63
Cc1cccc2nc(CN3CCC(Cn4ccnn4)CC3)cc(=O)n12 | 2.62
CCN(Cc1ccc(N(C)C)cc1)S(=O)(=O)c1cc(Br)ccc1OC | 5.12
CCCn1nc(C(=O)N(C)Cc2nnc3n2CCC3)ccc1=O | 1.77
N#Cc1cccc(S(=O)(=O)NC2CCN(CC(F)(F)F)C2)c1 (configuration not stated) | -1.03
CC1CN(C)CCN1C(=O)c1cccn1Cc1ccncc1 (configuration not stated) | -5.53
CCOC(=O)C(C)NC(=O)CCSc1ccc(F)cc1 (configuration not stated) | 9.13
Cc1csc(CN(CC2CCCO2)C(=O)c2occc2C)n1 (configuration not stated) | 0.489
NC(=O)CN(CC(=O)NCc1cc(F)cc(F)c1)C1CCCC1 | -8.58
CCc1nc(C2CCCN(C(=O)C3=NN(CC)C(=O)CC3)C2)no1 (configuration not stated) | -9.28
CC(Nc1cccc2c1OCCO2)C(=O)Nc1cccc(C#N)c1 (configuration not stated) | 4.7
Cn1cc(CC2CC(=O)N(Cc3ccc(Cl)cc3)C2=O)cn1 (configuration not stated) | -0.276
CN(C1CCN(c2ccccn2)CC1)S(=O)(=O)c1ccc(F)cc1 | 11.2
CN1CCN(CC(NCc2ccc(F)c(F)c2)c2ccccc2)CC1 (configuration not stated) | -10
C[S+]([O-])c1nncn1CC(=O)c1cccc(C(F)(F)F)c1 (configuration not stated) | -0.661
NCC1(c2cccc(C(F)(F)F)c2)CCCCC1 | -8.66
Cc1cnc(C(=O)NCC(c2ccc(C)o2)N2CCOCC2)cn1 (configuration not stated) | -7.2
CCn1nc2c(cc1=O)CN(Cc1nc3ccccc3o1)CC2 | -8.9
Cc1cn2nc(N3CCn4c(nnc4C(C)C)C3)sc2n1 | 5.73
Cn1ccnc1CNC(=O)N(CCCO)C1CCc2ccccc21 (configuration not stated) | -11.6
O=C(c1[nH]nc(C2CC2)c1Cl)N1CCN(C2CC2)CC1 | -5.58
CC(C)CC(=O)Nc1cc(C(=O)N(C)C(C)C)ccc1Cl | -7.62
N#Cc1ccc(NCc2cccc(COC3CCOCC3)c2)nc1 | 32.4

Structure (SMILES) | cytotoxicity at 10 µM [%]
CC(c1cccnc1)N1CCN(CCc2ccccn2)CC1 (configuration not stated) | -6.18
CCN(CCNCc1cccc(C#N)c1)C1CC1 | -11.3
CN(C)C(=O)c1ccc(NCCNc2ccc3ccccc3n2)nc1 | 4.63
c1nc(CSc2nnc(C3CC3)s2)cs1 | -5.54
COc1ccc(CNc2nncs2)cc1F | -4.23
CCN(C(=O)CCc1ccc2c(c1)OCO2)C1CC(=O)NC1=O (configuration not stated) | -3.88
COc1cc2ccn(CCCO)c(=O)c2cc1F | -7.91
Cc1oc(C(=O)O)cc1S(=O)(=O)Nc1c(F)cccc1-n1cccn1 | -3.45
COc1ccnc(N2CCN(C(=O)c3csc(C(C)C)n3)CC2)n1 | -1.82
Cc1ccc(CC(=O)N2CCOC(c3nc(C(C)(C)C)n[nH]3)C2)cn1 (configuration not stated) | -5.96
c1cncc(N2CCCn3nnc(CN4CCOCC4)c3C2)c1 | 2.46
CO[C@H]1CCN(S(=O)(=O)c2cccs2)[C@H]1Cc1ccncc1 | -75
CN(C)C(=O)[C@H]1C[C@H]2OCC[C@H]2N(Cc2ccccn2)C1 | -75.5
CC(C)NC(=O)N1CCC2(CC(=O)N(c3cccc(F)c3)C2)C1 (configuration not stated) | 3.46
CC1=N[C@@]2(CC[C@@H]3CN(S(=O)(=O)N(C)C)C[C@@H]32)C(=O)N1CC(C)C | 3.16
CC(C)N[C@@H]1CC[C@@H]1NC(=O)c1ccccc1OC(F)(F)C(F)F | 1.77
Cc1cc(C2CCCN2Cc2ccc(C(=O)Nc3nccs3)cc2)on1 (configuration not stated) | -6.03
COCC(O)CNC(=O)c1cc(COc2ccc3c(c2)CCCC3)on1 (configuration not stated) | -147
CC(C)(C)C(=O)N1CCCC1c1ccc(C(=O)N2CCOCC2)s1 (configuration not stated) | -145
CC[C@H](C)[C@@H](CO)NC(C)Cc1ccc(F)cc1 (some centres not stated) | -6.27
CC(C)c1nccc(CN2CCCC(O)(CN(C)C)C2)n1 (configuration not stated) | 2.89
Cc1nnsc1CN1CCCC1c1nc(-c2ccccc2)no1 (configuration not stated) | -45.8
Cc1cccnc1CN(C)C(C(=O)O)c1ccc(-c2ccn[nH]2)cc1 (configuration not stated) | 12.2

Structure (SMILES) | cytotoxicity at 10 µM [%]
COc1cccc(CC2CN(C(=O)c3ccnn3C)CCO2)c1 (configuration not stated) | 0.769
CN(Cc1cccc(O)c1)C(=O)c1ccc(CCC(C)(C)O)cc1 | 3.58
Cc1nc(CN(C)C(=O)C2CC(=O)N(c3cccc(O)c3)C2)cs1 (configuration not stated) | -0.968
CC(C)c1ncc(CN2C[C@@H](CN3CCCN(C)CC3)[C@@H](CO)C2)cn1 | -9.77
Cc1c(CN2CCCC(C(=O)c3ccccc3)C2)cc(C#N)n1C (configuration not stated) | -6.63
O[C@@]1(CNCCCOc2cccnc2)CCCN2CCCC[C@@H]21 | 3.42
CC(C)(C)N1CC(C(=O)NCc2nc(C3CCCCC3)no2)CC1=O (configuration not stated) | 1.08
CCN1CCC(N2CCN(C)C3(CCC(=O)N(CCOC)CC3)C2)CC1 (configuration not stated) | -0.724
Cc1ccnc(CC(C)N(C)Cc2ccc3c(c2)OCCO3)c1 (configuration not stated) | -4.24
CC(C)CN1CCCn2nc(CNC(=O)CCCc3cn[nH]c3)cc2C1 | -6.36
CCCOCCN1CCC2(CC1)CC(c1ccccc1)C(=O)N2C (configuration not stated) | 38.1
COCc1c(C(=O)NC2CCCC2)nnn1-c1ccc(C)cc1 | 5.97
Cc1cc(C)cc(C(=O)Nc2cn[nH]c2)c1 | -6.57
COc1c(CNCc2ccc(N3CCCC3)nc2)c(C(C)C)nn1C | -11.5
Cc1nc(C)n(CC2CCCN2Cc2nc(-c3ccoc3)no2)n1 (configuration not stated) | -8.48
Cc1ncccc1CNCC1CCCN1c1cccnn1 (configuration not stated) | -14.2
Cc1cc(F)ccc1CNCc1cccc(C(=O)N2CCCC2)c1 | -10.8
Cc1noc(C2CCN(C(=O)c3cc(Br)ccc3F)CC2)n1 | -6.14
CN(Cc1ccco1)C(=O)CN1CCCCC1Cn1cncn1 (configuration not stated) | 3.61
COC(=O)N1CCCN(C(=O)c2cccc3cccnc23)CC1 | 8.33
CC1CN(CC(=O)N2CCCC2)CCN1c1ccc2nncn2n1 (configuration not stated) | -5.46
COc1ccccc1CC(=O)NS(=O)(=O)c1cncc(Br)c1 | -12.7
COc1cccc(C(=O)N2CCCCC2CNC(N)=O)c1 (configuration not stated) | -7.03

Structure (SMILES) | cytotoxicity at 10 µM [%]
CCOc1cc(C)nc(N2CCN(C(=O)CC)CC2)n1 | -6.68
COCCCN(C)C1CCCN(Cc2noc(C)n2)C1 (configuration not stated) | -8.06
CCOc1ccc(C#N)cc1NCC(=O)Nc1cc(C)no1 | -6.67
O=C(CN1CCCC(Cn2cncn2)C1)NCCOc1ccccc1 (configuration not stated) | 5.61
CC(C)COCC(NC(=O)c1ccccn1)c1ccco1 (configuration not stated) | -7.52
Cc1cnn(CC2CCCN2CC(=O)Nc2nc(C)cs2)c1 (configuration not stated) | -6.26
CC(C)c1nc(CCNC(=O)NCc2ccnc(N(C)C)c2)cs1 | -4.69
CCc1nc(C2CCCN(C(=O)c3ccc(OC(C)C)nc3)C2)no1 (configuration not stated) | 3.25
CNC(=O)CN1CCC(NC(=O)N(C)Cc2cc(C)on2)CC1 | -0.626
c1ccc(CNc2cc(C3CCCNC3)ccn2)nc1 (configuration not stated) | -0.565
Cc1c(NC(=O)CN2CCN(C3CCCC3)C(=O)C2)cnn1C | 5.25
Cn1nc(CN2CCOCC2)c2c1CN(Cc1ccsc1)C2 | -145
CN1CCN(C)C(c2nnc3ccc(C(=O)N4CCOCC4)cn23)C1 (configuration not stated) | -130
O=C(c1ccoc1)N1CCC(NCc2ccccc2Cl)CC1 | 3.95
CNC(=O)CN1CCC12CCN(C(=O)Cc1ccccc1)C2 (configuration not stated) | -75.4
O=C(c1cnccn1)N1CCCC2(CCN(Cc3ccc(F)cc3)C2)C1 (configuration not stated) | -153
COCCNC(=O)C1CN(Cc2cccc(C)n2)Cc2ccnn2C1 (configuration not stated) | -79.2
Cc1nc(N2CCCC2)nc2c1CCN(Cc1ccoc1)CC2 | -134
Cc1nc(CN2C(=O)COC3(CCN(C)CC3)C2C)cs1 (configuration not stated) | -128
CCC=C(C)C(=O)N1CSCC1C(=O)NC1=NCCS1 (configuration not stated) | 11.8
